An excerpt weighted towards active compounds, which were near 1.9% of everything screened.
RanGTP-Impb inh – inhibitors of RanGTP-importin-beta interaction, primary screen, biochemical, FRET, CFP-Ran, YFP-importin-beta, homogeneous | Ran GTPase (GTP-bound) - importin-beta complex | cell-free CFP-Ran/YFP-importin-beta FRET ratio | inhibition, % (concentration not given with the values) | 1.1% of 300,000 active;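 active means more than half of the replicate wells show a fall in the fluorescence ratio signal beyond about 16%, limit read from the data, passing the limit was not always enough; inconclusive means exactly half of the replicate wells pass the set limit; inactive means fewer than half of replicates pass the limit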;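 further: 0% = DMSO wells and 100% = Ran loaded with GDP instead of GTP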
Runt-SMMHC FRET – inhibitors of RUNX1 Runt–CBFb-SMMHC binding, primary screen, biochemical, FRET, Cerulean-Runt, Venus-CBFb-SMMHC, uHTS. Runt-related transcription factor 1 (Homo sapiens) + Core-binding factor subunit beta …. 0.74% of 220,000 active. inhibition, % at 20 µM. Cerulean-Runt/Venus-CBFb-SMMHC FRET ratio 530/480, 1 h. AID 1434, 2008;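 active means mean inhibition across duplicate retests at 20 µM reaching about 50%, limit read from the data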;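 further: 0% = DMSO wells and 100% = wells with excess untagged CBFb-SMMHC; inhibitors lower the FRET ratio by blocking Runt binding to CBFb-SMMHC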
Target sequence (Q01196 whole entry, looked up): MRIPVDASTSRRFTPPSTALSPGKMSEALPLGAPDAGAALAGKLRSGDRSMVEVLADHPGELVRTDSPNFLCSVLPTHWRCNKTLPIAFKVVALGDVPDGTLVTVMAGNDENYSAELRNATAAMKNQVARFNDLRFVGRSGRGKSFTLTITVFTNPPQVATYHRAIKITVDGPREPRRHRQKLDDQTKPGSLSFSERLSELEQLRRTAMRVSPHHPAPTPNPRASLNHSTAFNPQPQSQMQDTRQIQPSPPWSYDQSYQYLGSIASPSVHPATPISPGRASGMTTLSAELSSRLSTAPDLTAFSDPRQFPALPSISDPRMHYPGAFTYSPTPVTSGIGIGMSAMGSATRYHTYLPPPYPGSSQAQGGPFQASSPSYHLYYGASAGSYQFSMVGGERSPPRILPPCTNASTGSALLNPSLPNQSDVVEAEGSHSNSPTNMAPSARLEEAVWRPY
Target sequence (Q13951 whole entry, looked up): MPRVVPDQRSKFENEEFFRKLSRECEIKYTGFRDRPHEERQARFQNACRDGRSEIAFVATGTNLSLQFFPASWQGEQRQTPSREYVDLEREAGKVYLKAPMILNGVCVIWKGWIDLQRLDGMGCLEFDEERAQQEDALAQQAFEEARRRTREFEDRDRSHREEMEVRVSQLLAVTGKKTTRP
Hck-Nef inh – inhibitors of Nef-activated human Hck kinase, primary screen, biochemical, Z-Lyte FRET, 384-well, Hck-YEEI | Tyrosine-protein kinase HCK (Homo sapiens), P08631 | Recombinant Hck-YEEI plus Nef, Z-Lyte FRET kinase assay | inhibition, % at 20 µM | 0.68% of 220,000 active;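 active means Hck-Nef kinase inhibition above about 50%, limit read from the data; inactive means inhibition below that limit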;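 further: 0% = DMSO with Hck plus Nef and 100% = Hck alone without Nef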
Runt-CBFb FRET – inhibitors of RUNX1 Runt–CBFb binding, primary screen, biochemical, FRET, Cerulean-Runt, Venus-CBFb, uHTS; Runt-related transcription factor 1 (Homo sapiens) + Core-binding factor subunit beta …; inhibition, % at 20 µM; 0.46% of 220,000 active; Cerulean-Runt/Venus-CBFb FRET ratio 530/480, 1 h;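 active means inhibition over about 50% at 20 µM in the single-dose screen, limit read from the data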;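 further: 0% = DMSO wells and 100% = excess unlabeled CBFb competitor control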
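Doses: 20 µM compound in 1% DMSO | Material: Cerulean-labeled Runt domain protein | Amount: Each fluorescent fusion protein 100 nM | Schedule: Two 1 h room-temperature incubations shielded from light | Measured by: FRET fluorescence | Evaluation: Loss of energy transfer signal | Controls: Unlabeled CBFb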
Hck-Nef confirm – retest of Hck:Nef kinase inhibitor hits, confirmation, biochemical, Z-Lyte FRET, 384-well, p-Tyr peptide counterscreen; shares compounds with Hck-Nef inh; Recombinant Hck-YEEI:Nef, Z-Lyte FRET kinase assay; calls only at 10 µM; 28% of 1,300 active; AID 463188, 2010;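 active means average inhibition of at least 50%, with Z-scores no higher than 3 in both the phospho-tyrosine peptide and fluorescence counterscreens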
* = called active by the depositor; i = inactive; ? = inconclusive; . = no result shown; + = active, no number.

SMILES | RanGTP-Impb inh | Runt-SMMHC FRET | Hck-Nef inh | Runt-CBFb FRET | Hck-Nef confirm
CC(=O)c1cccc(NC(=O)CC2S/C(=N/N=C/c3ccccc3)NC2=O)c1 (stereo unspecified) | 3 | -2 | 53* | -3 | i
Cc1nn(CC(=O)Nc2ccc3c(c2)oc2ccccc23)c(=O)c2ccccc12 | 0 | 1 | 51* | -2 | i
N=C1/C(=C\c2ccc(-c3cccc(C(=O)O)c3)o2)C(=O)N=C2SC=C(c3ccccc3)N12 | -16 | -42 | 64* | -14 | +
CCN(CC(=O)NCc1ccc(F)cc1)CC(=O)Nc1ccc(S(=O)(=O)N2CCCC2)cc1 | 17* | 0 | 26 | -5 | .
OCCCNc1nc(-c2ccccc2)c2cc(Br)ccc2n1 | 33* | . | . | . | .
Cc1cc(=O)oc2cc(OC(=O)c3ccco3)ccc12 | 3 | 20 | 127* | 12 | i
COc1ccccc1C(=O)Oc1cc(N)n(S(=O)(=O)c2ccccc2)n1 | -2 | -5 | 107* | 5 | i
NC(=S)N/N=C/c1coc2cc(Br)ccc2c1=O | 6 | -5 | 30 | 1 | .
O=C(c1cccs1)N(Cc1cccc(F)c1)C1CCS(=O)(=O)C1 (stereo unspecified) | 2 | . | . | . | .
Cc1ccc(NC(=O)CCC(=O)N/N=C/c2coc3ccccc3c2=O)cc1 | ? | -2 | 64* | -4 | +
COc1ccccc1N1CCN(C(=O)c2ccc3c(c2)NC(=O)C(CSCc2ccccc2C)N3)CC1 (stereo unspecified) | -4 | . | . | . | .
COc1cc(/C=N/NC(=O)c2nnn(-c3nonc3N)c2C(C)C)ccc1OCc1ccccc1 | 2 | . | . | . | .
CC1(C)OC(=O)C(=Cc2ccc(-c3ccc(Cl)c(C(=O)O)c3)o2)C(=O)O1 | -2 | 7 | 77* | 12 | i
COc1ccc(NC(=O)c2cc3c(=O)n(C)c4ccccc4c3n2C)cc1Cl | 2 | 2 | 61* | -3 | i
O=C(O)c1cc2c(ccc3ccccc32)oc1=O | 0 | 11 | -15 | 12 | .
Cc1ccc(NC(=S)N2CCN(c3ncccn3)CC2)c(C)c1 | -2 | 0 | 0 | 1 | .
COc1ccc(C(=S)N2CCN(c3ccccc3C)CC2)cc1 | 3 | -4 | -9 | 6 | .
CCOC(=O)c1cc2nc(Nc3ccc(OC)cc3)sc2s1 | 1 | 14 | 51* | 2 | i
NC(=O)N/N=C/c1cc(Br)ccc1OC(=O)c1ccccc1 | . | -1 | -3 | 0 | .
Cc1c2c(n3c(nc4ccccc43)c1C#N)N(CCN(C)C)CC2 | -2 | 91* | 55* | 19 | i
Cc1c2c(n3c(nc4ccccc43)c1C#N)N(CCCN(C)C)CC2 | 1 | 91* | 54* | 100* | i
Cc1ccc(N=C2NC(=O)/C(=C/C=C/c3ccco3)S2)cc1 | 2 | -31 | 97* | 2 | i
Cc1ccc(NC(=O)COC(=O)/C=C/c2ccc(Br)o2)cc1S(=O)(=O)N(C)C | 4 | -3 | 53* | 0 | i
CC(C)c1ccc(NC2CCCN(C(=O)c3n[nH]c4c3CCC4)C2)cc1 (stereo unspecified) | -3 | . | . | . | .
Cc1cc(C)cc(NC(=O)c2ccc(CSc3nnc(C)s3)cc2)c1 | 4 | -6 | 101* | -6 | i
SMILES | RanGTP-Impb inh | Runt-SMMHC FRET | Hck-Nef inh | Runt-CBFb FRET | Hck-Nef confirm
Cc1ccc(NC(=O)CN2C(=O)S/C(=C/c3ccc(-c4cccc(C(=O)O)c4)o3)C2=O)cc1 | . | -1 | 42 | -28 | .
S=C(NCc1ccco1)NCC1CCCO1 (stereo unspecified) | 3 | 1 | 9 | 10 | .
Cc1ccc(C)n1Cc1ccc(C(=O)O)cc1 | . | 2 | 74* | 4 | i
C=CCNC(=S)/N=c1/ccccn1CC | 1 | -2 | 10 | 7 | .
Cn1c(=O)c(C(=O)COC(=O)c2cc(C3CC3)nc3ccccc23)c(N)n(Cc2ccccc2)c1=O | . | -1 | -2 | -2 | .
Cc1cc(C)c(Nc2cc(S(=O)(=O)O)c(N)c3c2C(=O)c2ccccc2C3=O)c(C)c1 | . | -9 | 84* | 3 | +
COc1ccc2nc(-n3c(O)c(C4=c5ccccc5=NC4=O)[nH]c3=S)sc2c1 | -10 | -12 | 103* | -12 | +
O=C(O)c1ccc(-n2cccc2/C=N\NC(=O)c2cc3cc(Br)ccc3o2)cc1 | -3 | -7 | 54* | 8 | i
COc1ccc(N2C3=C(CC4=C2CC(C)(C)CC4=O)C(=O)CC(C)(C)C3)cc1 | 1 | 6 | 5 | 5 | .
Cc1cccc(N=C2NC(=O)/C(=C/C=C/c3ccco3)S2)c1C | -4 | -10 | 74* | 22 | i
CC(=O)N=c1c(C#N)cc2c(=O)n3ccccc3nc2n1Cc1ccccc1 | 32* | 81* | 19 | 138* | .
CSc1nnc(C)c(=O)n1COC(=O)c1ccc(S(=O)(=O)N2CCCC2)cc1 | 5 | -7 | 1 | -1 | .
CC(=C\C(=O)O)/C(=C/c1ccccc1)C(=O)O | 4 | -2 | -1 | 4 | .
O=c1cc(-c2cccs2)oc2ccc(Cl)cc12 | -3 | -5 | -2 | -3 | .
CCN(CC)c1ccc2cc(-c3nc4ccccc4n3C)c(=O)oc2c1 | 126* | 61* | 9 | 12 | .
O=C(Cn1c2ccccc2c(=O)c2ccccc21)N/N=C/c1cc([N+](=O)[O-])ccc1N1CCCCCC1 | -4 | -91 | 81* | -44 | +
COc1ccc(N(CC(=O)Nc2ccccc2C(=O)O)S(=O)(=O)c2ccc(C)c([N+](=O)[O-])c2)cc1 | 0 | -6 | 21 | -5 | .
COC(C)(C)c1cc(C(C)(C)C)nc(N)n1 | 2 | -3 | 102* | -2 | i
CCOC(=O)C(=Nc1ccc(Cl)cc1)NO | -1 | 2 | 4 | 2 | .
Fc1cccc(-n2c(-c3cccs3)nc3nc4ccccc4nc32)c1 | -9 | -134 | 59* | -114 | i
CCCCc1c(C)nc2ccccc2c1SCCC(=O)O | 1 | 1 | 21 | -2 | .
CC1(C)COC(c2cccc(C3=NC(C)(C)CO3)n2)=N1 | 6 | 4 | 2 | -2 | .
CC1CCCN(C(=O)COC(=O)c2ccc3[nH]c4c(c3c2)CCCC4)C1 (stereo unspecified) | 12 | . | . | . | .

Screening results (PubChem)
